Published values from different studies.
Target: Casein kinase I isoform gamma-3 (CSNK1G3, Homo sapiens, UniProt Q9Y6M4)

| Structure (SMILES) | test | setting | endpoint | value |
| --- | --- | --- | --- | --- |
| Cc1sc(C(=O)NC2COC2)cc1-n1cc(NC(=O)Nc2c(F)cccc2Cl)cn1 | enzyme activity, inhibitor | 10 µM | remaining activity | 91.3% |
| N#CCCc1ccc2c(c1)-c1[nH]c3ccc([N+](=O)[O-])cc3c1CC(=O)N2 | cell-free assay | 0.5 µM | remaining signal | 89.7% |
| COc1ccc2c(O[C@@H]3C[C@H]4C(=O)N[C@]5(C(=O)O)CC5/C=C\CCCCC[C@H](NC(=O)OC5CCCC5)C(=O)N4C3)cc(-c3csc(NC(=O)C(C)C)n3)nc2c1C (some centres unmarked) | cell-free assay, competition with immobilised ligand | 1 µM | remaining binding | 100% |
| Cn1c2c(c3ccc(Cl)c(Cl)c31)C(C#N)C1(CCN(C(=O)OC(C)(C)C)CC1)NC2=O (racemic) | thermal stability, DSF | 10 µM | ΔTm | -0.1 °C |
| Cc1cc(-n2nc(Cc3cc(F)cc(C(F)(F)F)c3)nc2C)ccc1C(N)=O | cell-free assay, competition with immobilised ligand | 1 µM | remaining binding | 95% |
| CCCS(=O)(=O)Nc1ccc(F)c(C(=O)c2c[nH]c3ncc(-c4ccc(Cl)cc4)cc23)c1F | enzyme activity, inhibitor | 1 µM | inhibition | < 10% |
| CN1CC(Oc2cnc(C#N)cc2-c2ccn3nc(NC(=O)C4CC4)cc3c2)C1 | enzyme activity, inhibitor | 1 µM | inhibition | 21% |
| Cc1ccc(C(=O)Nc2ccc(CN3CCN(C)CC3)c(C(F)(F)F)c2)cc1C#Cc1cnc2cccnn12 | enzyme activity, inhibitor | 23.5 nM | remaining activity | 97% |
| CNC(=O)c1cc(Oc2ccc(NC(=O)Nc3ccc(Cl)c(C(F)(F)F)c3)cc2)ccn1 | enzyme activity, inhibitor | 10 µM | inhibition | 2% |
| CS(=O)(=O)CCNCc1ccc(-c2ccc3ncnc(Nc4ccc(OCc5cccc(F)c5)c(Cl)c4)c3c2)o1 | cell-free assay | 0.5 µM | remaining signal | 104% |
| Cc1ccc(Nc2nccc(N(C)c3ccc4c(C)n(C)nc4c3)n2)cc1S(N)(=O)=O | enzyme activity, inhibitor | 10 µM | inhibition | 18% |
| COc1cc2ncnc(Nc3ccc(Oc4ccccc4)cc3C)c2cc1OC | enzyme activity, inhibitor | 1 µM | inhibition | 4% |
| CC(C)(O)[C@H]1CC[C@H](Nc2ccc3ncc(-c4cccc(C(F)(F)F)c4)n3n2)CC1 | enzyme activity, inhibitor | 1 µM | remaining activity | 90% |
| Cn1c2c(c3ccc(Cl)c(Cl)c31)C(C#N)C(C)(C)NC2=O (centres unmarked) | thermal stability, DSF | 10 µM | ΔTm | 0.5 °C |
| C[C@@H]1CCN(C(=O)CC#N)C[C@@H]1N(C)c1ncnc2[nH]ccc12 | cell-free assay, inhibitor | 0.5 µM | remaining signal | 101% |
| C[C@@]1(Cc2ccc(C#N)cc2)C(=O)N(c2cc(Cl)cc(Cl)c2)c2ncc(C(=O)NC3(c4nc(C5CCC5)no4)CC3)n21 | cell-free assay, competition with immobilised ligand | 1 µM | remaining binding | 100% |
| CC(C)(C)c1nc(-c2cccc(NS(=O)(=O)c3c(F)cccc3F)c2F)c(-c2ccnc(N)n2)s1 | enzyme activity, inhibitor, radiometric | 1 µM | remaining activity | 91% |
| CCC1(CC)NC(=O)c2c(c3ccc(Cl)c(Cl)c3n2C)C1C#N (centres unmarked) | thermal stability, DSF | 10 µM | ΔTm | 0 °C |
| C[C@@H](c1cccc(C#N)c1)n1cc(Cl)cc(C(N)=O)c1=N | cell-free assay, competition with immobilised ligand | 1 µM | remaining binding | 100% |
| O=C1NC(=O)c2cc(Nc3ccc(F)cc3)c(Nc3ccc(F)cc3)cc21 | cell-free assay | 0.5 µM | remaining signal | 90.7% |
| Cn1c2c(c3ccc(Cl)c(Cl)c31)C(C#N)C1(CCCCC1)NC2=O (racemic) | thermal stability, DSF | 10 µM | ΔTm | -0.2 °C |
| O=C(O)c1cc(-c2ccc(C3CCNCC3)cc2)c2ccc(-c3ccc(C(F)(F)F)cc3)cc2c1 | cell-free assay, competition with immobilised ligand | 1 µM | remaining binding | 100% |
| COc1cc(Nc2c(C#N)cnc3cc(OCCCN4CCN(C)CC4)c(OC)cc23)c(Cl)cc1Cl | cell-free assay | 0.5 µM | remaining signal | 98.3% |
| CS(=O)(=O)c1cc(C2(NC(=O)c3cncc4c3cnn4-c3ccc(F)cc3)CC2)ccn1 | cell-free assay, competition with immobilised ligand | 1 µM | remaining binding | 100% |
| COc1cc(Cl)c(C(=O)N[C@@H](CN[C@H]2CC[C@@H](N)CC2)Cc2ccc(C#N)cc2)cc1-c1ccc(CN[C@H](C)c2ccc(C)cc2)o1 | enzyme activity, inhibitor | 1 µM | remaining activity | 96% |
| NS(=O)(=O)c1cc(NC(=O)Cc2ccccc2)ccc1Oc1cccc(Cl)c1 | cell-free assay, competition with immobilised ligand | 1 µM | remaining binding | 74% |
| F[C@@H]1CCN(c2nccc(-c3cnn4ncccc34)n2)C1 | binding | 1 µM | remaining binding | 86% |
| CC(C)CC(=O)N1CCc2nc(-c3ccc(Br)cc3)nc(N(C)Cc3ccccc3)c2C1 | cell-free assay, competition with immobilised ligand | 0.1 µM | remaining binding | 100% |
| Cn1c2c(Cl)c(Cl)ccc2c2cc[nH]c(=O)c21 | thermal stability, DSF | 10 µM | ΔTm | -0.2 °C |
